Data set [1] has as its target Neuronal acetylcholine receptor; alpha4/beta2 (Homo sapiens) (UniProt P17787+P43681). In words: Antagonist activity at human recombinant alpha4beta2 nAChR expressed in human HEKtsA201 cells assessed as inhibition of epibatidine-stimulated calcium accumulation at 10 uM pretreated and cotreated with epibatidine by fluorescence plate reader analysis. It counts as cell-based. The gist of the method:
(§1)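 HEKtsA201 cells stably expressing human α3β4 or α4β2 nAChR, plated 2.0–2.3×10^5/well on poly-L-ornithine 24 h before assay; loaded with Calcium 5 NW dye in HEPES-buffered Krebs, 1 h room temperature. Compound (10 μM) added at 20 s, then 1 μM epibatidine at 60 s while compound remained. Fluorescence (ex 485/em 525 nm) recorded 120 s; net response expressed as % of epibatidine control; triplicates.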

Data set [2] addresses Neuronal acetylcholine receptor; alpha3/beta4 (Homo sapiens) (UniProt P30926+P32297). Description: Antagonist activity at human recombinant alpha3beta4 nAChR expressed in human HEKtsA201 cells assessed as inhibition of epibatidine-stimulated calcium accumulation at 10 uM pretreated and cotreated with epibatidine by fluorescence plate reader analysis. It counts as cell-based. The method, boiled down:
as §1

The next data set deals with HT-29. Description: Cytotoxicity against human HT-29 cells assessed as inhibition of cell proliferation after 3 days by SRB assay. The class given is functional, cell-based. Conditions: HT-29, 72 h.
The nature of data set [3]: Cytotoxicity against human CCD-112CoN cells assessed as inhibition of cell proliferation after 3 days by SRB assay. Conditions: 72 h. The class given is cell-based. The method, boiled down: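 CCD-112CoN normal human colon cells grown in MEME with 10% FBS, pyruvate, non-essential amino acids, 37 °C 5% CO2; used ~70% confluent, 7,600 cells/well. Serial dilutions added in triplicate (10% DMSO vehicle), incubated 3 days; cells TCA-fixed, stained with 0.4% sulforhodamine B, dye solubilized in 10 mM Tris, absorbance 515 nm; IC50 by non-linear regression.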

Data set [4] in a line: Selectivity ratio of IC50 for human CCD-112CoN cells to IC50 for human HT29 cells. It counts as ADME, cell-based, HT-29. Conditions: CCD-112CoN cells and HT29 cells, read-out: Ratio IC50.

Active and inactive are the calls of the source. The calls are words filed in the database; no cut-off is given here.

In general, inhibition refers to how much of the control response was suppressed. As usually defined, the IC50 is the midpoint of a concentration-inhibition curve. In the case of `COc1ccc(CCNC(=O)/C=C/c2ccc(O)c(O)c2)cc1`, the figures for the inhibition in data set [1] and in data set [2] were 21.8% and 14%, respectively. In addition, the IC50 in the data set on HT-29 is above 10 µM.

For `CCCC/C=C/C=C/C=C/[C@@H]1CC[C@@H](OC(C)=O)[C@H](C)N1C`, in data set [1], the inhibition was 44.1%. Further, in the data set on HT-29, the IC50 was above 10 µM.

Consider `CCCC/C=C/C=C/C=C/[C@@H]1CC[C@@H](O)[C@H](C)N1`, for which the inhibition amounted to 59% in data set [1] and 53% in data set [2].

Regarding `CNC1(C)C2CCC(C2)C1(C)C` (centres undefined), the inhibition was determined as 91.8% in data set [1] and 88.3% in data set [2].

As for `COc1cc2c3cc1Oc1cc(ccc1O)C[C@@H]1c4c(cc(OC)c(O)c4Oc4ccc(cc4)C[C@@H]3N(C)CC2)CC[N+]1(C)C`, the inhibition was found to be 61% in data set [1] and 54% in data set [2].

For the molecule `O=C(OCC1CCCN(CCCc2ccccc2)C1)c1ccccc1-c1ccccc1` (centres undefined), the inhibition in data set [1] turned out to be 39%. The inhibition entry in data set [2] is “inactive”.

On to `O=C1c2ccccc2-c2c3c(cc4ccnc1c24)OCO3` [LIRIODENINE], for which the figures for the inhibition in data set [1] and in data set [2] were 13.3% and 19.3%, respectively. Further, the IC50 with HT-29 is above 10 µM.

`CCCC/C=C/C=C/C=C/[C@@H]1CC[C@@H](O)[C@H](C)N1C` [MICROGREWIAPINE A]: the inhibition in data set [1] is 74%; in data set [2], 58.2%. Further, the values for the IC50 (in data set [3]; with HT-29) were 30.4 µM and 6.8 µM, respectively. The selectivity ratio in data set [4] came out at 4.

Consider `CCCC/C=C/C=C/C=C/[C@@H]1CC[C@@H](O)[C@H](C)[N+]1(C)[O-]` (some centres undefined) [MICROGREWIAPINE B], for which the inhibition was 79.3% in data set [1] and 82.7% in data set [2]. Besides, the IC50 in the data set with HT-29 is above 10 µM.

With `CCCC/C=C/C=C/C=C/[C@@H]1CC[C@H](O)[C@H](C)[N+]1(C)[O-]` (some centres undefined) [MICROGREWIAPINE C], the inhibition in data set [1] turned out to be 67.3%; in data set [2], 82.8%. For the same molecule, the IC50 in the data set on HT-29 was above 10 µM.

As to `CC(=O)O[C@H]1C(=O)[C@@]2(C)[C@H]([C@H](OC(=O)c3ccccc3)[C@]3(O)C[C@H](OC(=O)[C@H](O)[C@@H](NC(=O)c4ccccc4)c4ccccc4)C(C)=C1C3(C)C)[C@]1(OC(C)=O)CO[C@@H]1C[C@@H]2O` [PACLITAXEL], the IC50 in data set [3] came out at 23 µM; in the data set on HT-29, 0.001 µM.

For the origin of these results see ChEMBL document CHEMBL2331367, “Alkaloids from Microcos paniculata with cytotoxic and nicotinic receptor antagonistic activities” (J Nat Prod, 2013).
